Hits are enriched below; roughly 3.6% of the tested compounds scored in any of these assays.
UCH37 inh = human UCH37 deubiquitinating enzyme inhibition. AID 588478. purified proteasome/UCH37, Ub-AMC cleavage fluorescence. 330,000 tested, 0.33% active. inhibition, % (test concentration not listed);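 active means mean inhibition over replicate wells above about 20%, limit read from the data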
Target sequence (Q9Y5K5 whole entry, looked up): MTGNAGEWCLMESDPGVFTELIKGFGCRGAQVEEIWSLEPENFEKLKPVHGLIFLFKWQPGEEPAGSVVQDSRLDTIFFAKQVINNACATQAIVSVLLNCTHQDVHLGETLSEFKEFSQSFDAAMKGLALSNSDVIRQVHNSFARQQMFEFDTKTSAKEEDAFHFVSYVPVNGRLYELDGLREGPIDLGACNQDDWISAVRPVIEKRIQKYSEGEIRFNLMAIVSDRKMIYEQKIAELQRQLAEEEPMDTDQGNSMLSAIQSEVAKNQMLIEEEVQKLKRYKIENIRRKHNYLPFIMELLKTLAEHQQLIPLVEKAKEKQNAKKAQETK
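System: Proteasome-associated human UCH37 deubiquitinase; Input: 0.15 nM proteasome in added enzyme buffer; Also added: Ub-AMC substrate from 1 µM stock; Incubation: 30 min compound-proteasome preincubation then 25 min substrate reaction, room temperature; Detection: fluorescence, ex 355 nm, em 460 nm; Read-out: % inhibition of Ub-AMC cleavage fluorescence; Benchmarks: no-proteasome and no-compound wells.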
ATG4B inh = ATG4B (human) cysteine protease inhibition. ATG4B cleavage of LC3-PLA2, NBD-HPC fluorescence, 1 h. inhibition, % at 8.33 µM. 340,000 tested, 0.51% active; in the data active means inhibition above about 40%
SENP1 FRET inh = SENP1 (human) catalytic domain inhibition; Q9P0U3; recombinant SENP1 catalytic domain, CyPet-SUMO1-YPet FRET cleavage; inhibition, % at 10 µM; 360,000 tested, 0.21% active; AID 624204;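 active means inhibition at least 30% at 10 µM, raw YFP signal under a set limit, fluorescence ratio 0.5 to 1.5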
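System: Recombinant human SENP1 catalytic domain, His6-tagged | Incubation: Enzyme reaction for 50 min at room temperature, dark | Medium: Tris pH 8 with BME, BSA, NP40 and catalase | Also added: 25 nM SUMO1 FRET substrate | Compound: 10 µM single point, 0.5% DMSO | Measured by: FRET fluorescence in CFP and YFP emission channels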
GRIN3A LBD mod = modulators (binders) of human NR3A ligand-binding domain | NR3A LBD differential scanning fluorimetry, Tm shift; 0% = protein alone, 100% = glycine-bound protein | Tm shift relative to glycine control, % at 25 µM | 340,000 tested, 2.5% active | AID 1259313;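 active means melting temperature shift of at least 10% of the positive control shift, at one fixed dose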
NadD inh = NadD (S. aureus) enzyme inhibition. purified NadD enzyme, colorimetric absorbance read-out. inhibition, % at 20 µM. 360,000 tested, 0.78% active; in the data active means inhibition above about 26%
SENP1 inh conf = SENP1 (human) inhibition, single concentration confirmation; inhibition, % at 10 µM; 520 tested, 34% active; shares compounds with SENP1 FRET inh; recombinant SENP1, CyPet-SUMO1-YPet FRET cleavage; in the data active means inhibition mostly above about 35%, no sharp cut-off; inactive means mostly below about 32%
SENP1 kin conf = SENP1 (human) inhibition, kinetic confirmation | shares compounds with SENP1 FRET inh | recombinant SENP1, CyPet-SUMO1-YPet FRET kinetic cleavage | inhibition, % at 10 µM | 520 tested, 26% active; in the data active means inhibition mostly above about 32%, no sharp cut-off; inactive means mostly below about 29%
A number is an active result.

For O=C1Nc2ccccc2SC1=Cc1ccccc1 the results were SENP1 FRET inh inactive and NadD inh inactive.
For COc1ccccc1C(=O)NC1CCCCCCC1 the results were UCH37 inh inactive, ATG4B inh inactive, SENP1 FRET inh inactive, GRIN3A LBD mod inactive and NadD inh inactive.
N#Cc1c(C(F)(F)F)cc(-c2ccc(Cl)c(Cl)c2)nc1SCCN1CCOCC1 was read as UCH37 inh inactive, ATG4B inh inactive, SENP1 FRET inh 37.7, GRIN3A LBD mod inactive, NadD inh inactive, SENP1 inh conf inactive and SENP1 kin conf inactive.
For CC(O)C(=O)NN=Cc1ccccc1C(=O)O (configuration not stated) the results were UCH37 inh inactive.
`Cn1c(=O)c2ncn(CC(=O)NN=C/C=C/c3ccccc3)c2n(C)c1=O` gave UCH37 inh inactive.
`CCCCNc1c(-c2cccnc2)nc2nc(C)cc(C)n12` gave SENP1 FRET inh 35.8, NadD inh inactive, SENP1 inh conf inactive and SENP1 kin conf inactive.

Bioassay records as filed in PubChem.
